From PubChem BioAssay
In the library only some 2.4% were active in any assay of this set; here they are far more common.
NPY Y1 blocker: NPY-Y1 receptor antagonists, primary screen, cell-based. Neuropeptide Y receptor type 1 (Homo sapiens), P25929. HEK293-CNG Y1 cells, membrane potential fluorescence; NPY at EC95, then isoproterenol. inhibition, % at 3.6 µM. 1% of 200,000 active;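 active = inhibition above the campaign mean inhibition of all tested compounds plus 3 SD, cut at about 20% in these data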;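 note: 0% = DMSO wells given NPY plus isoproterenol and 100% = isoproterenol alone without NPY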
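Test system: HEK293 cells co-expressing NPY Y1 receptor and cyclic-nucleotide gated channel; Also added: NPY (25 nM), isoproterenol (1 µM), Ro 20-1724 (25 µM); Compound dosing: one concentration, 3.6 µM, in 0.4% DMSO; Timing: dye 3 h, compound 60 min room temperature, stimulation 45 min; Technique: Membrane-potential fluorescent dye readout.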
NPY-Y2 antag: NPY-Y2 receptor antagonists, primary screen, cell-based; Neuropeptide Y receptor type 2 (Homo sapiens), P49146; NPY-Y2 expressing cells, antagonist mode; inhibition, % at 2.7 µM; 0.99% of 140,000 active;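 note: 0% = vehicle with agonist challenge and 100% = reference antagonist with challenge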
Target sequence (P49146 whole entry, looked up): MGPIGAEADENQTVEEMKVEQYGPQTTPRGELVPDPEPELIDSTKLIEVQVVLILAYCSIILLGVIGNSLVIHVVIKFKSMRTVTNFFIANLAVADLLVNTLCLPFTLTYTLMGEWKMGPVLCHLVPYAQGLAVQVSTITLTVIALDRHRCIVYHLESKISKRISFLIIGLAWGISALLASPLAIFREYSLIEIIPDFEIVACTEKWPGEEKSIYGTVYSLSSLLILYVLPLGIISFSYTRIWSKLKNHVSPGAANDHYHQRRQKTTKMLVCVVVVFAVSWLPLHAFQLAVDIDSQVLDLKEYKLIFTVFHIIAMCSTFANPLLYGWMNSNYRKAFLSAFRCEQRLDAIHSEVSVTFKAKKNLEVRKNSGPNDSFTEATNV
NPY1 pot ag: NPY-Y1 receptor potentiators or agonists, primary screen, cell-based | AID 1304, 2008 | activation, % at 3.6 µM | 0.37% of 220,000 active | Neuropeptide Y receptor type 1 (Homo sapiens), P25929 | NPY-Y1 expressing cells, potentiator/agonist activation; in the data active = activation above about 33%, passing the limit was not always enough;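 note: cells stimulated with NPY at EC10 then isoproterenol at EC100; 0% = low agonist plus stimulus and 100% = saturating agonist plus stimulus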
NPY2 pot ag: NPY-Y2 potentiators or agonists, primary screen, cell-based. Neuropeptide Y receptor type 2 (Homo sapiens), P49146. cells expressing NPY-Y2, potentiator/agonist read-out. 0.45% of 220,000 active. activation, % at 3.6 µM; in the data active = activation above about 27%;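 note: cells stimulated with NPY near EC25 plus isoproterenol at EC100; 0% = vehicle plus submaximal agonist and 100% = vehicle plus saturating agonist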
S1P4 antagonist: S1P4 receptor antagonists, primary screen, cell-based; S1P4-expressing cells, antagonist mode, reporter read-out; inhibition, % at 4.98 µM; 0.26% of 220,000 active; in the data active = inhibition above about 29%;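 note: 0% = wells stimulated with agonist and 100% = vehicle wells without agonist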
S1P4 agonist: S1P4 receptor agonists, primary screen, cell-based | S1P4-expressing cell line, agonist reporter assay | activation, % at 4.98 µM | 0.35% of 220,000 active | AID 1509, 2009; in the data active = activation above about 11%;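 note: 0% = DMSO vehicle and 100% = reference agonist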
NPY1 antag conf: NPY-Y1 receptor antagonists, retest of hits, confirmation, HEK293-CNG cells, membrane potential fluorescence, triplicate; shares compounds with NPY Y1 blocker; cAMP; NPY challenge against isoproterenol-raised cAMP; inhibition, % at 3.6 µM; 21% of 1,200 active; in the data active = inhibition above about 20%;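 note: 0% = vehicle with agonist plus stimulus and 100% = stimulus alone without agonist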
NPY2 antag ctr: NPY-Y2 receptor antagonists, selectivity check, confirmation, counter-screen for NPY-Y1 antagonist project, HEK293-CNG cells, membrane potential fluorescence, triplicate; shares compounds with NPY Y1 blocker; 28% of 1,200 active; inhibition, % at 3.6 µM; AID 1255, 2008; antagonism; cells given NPY, then isoproterenol;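 note: 0% = DMSO with agonist challenge and 100% = reference antagonist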
* marks the source's active call; other numbers are inactive results; · = no result shown. Cut-off read from the data, not from the text of the source, unless noted: active = inhibition above about 17%; inactive = the rest.

SMILES	NPY Y1 blocker	NPY-Y2 antag	NPY1 pot ag	NPY2 pot ag	S1P4 antagonist	S1P4 agonist	NPY1 antag conf	NPY2 antag ctr
CCC1=Nc2cc(C(=O)O)ccc2Sc2ccc(Cl)cc21	69*	4	14	-1	13	2	2	1
O=C(Nc1ccc(F)cc1F)c1sccc1SCc1cccc(C(F)(F)F)c1	48*	7	-32	-22	-7	0	23*	17*
COc1cccc(C2N(c3ccc(Cl)c(Cl)c3)C(=O)C3CCCN32)c1OC (configuration not stated)	-4	3	-13	4	-1	2	·	·
CCCn1c(NC(=O)c2ccc(Cl)c(S(=O)(=O)N3CCCC3)c2)nc2ccccc21	22*	11	-74	-38	3	0	13	22*
COc1ccc(NC(=O)c2c(-c3ccccc3Cl)noc2C)c(OC)c1	0	5	3	0	4	2	·	·
CN(C)c1ccnc(N(Cc2ccccc2)Cc2ccccc2)c1C#N	39*	8	-33	-31	21	-1	48*	83*
Cc1ccc2nc(NC(=O)CNS(=O)(=O)c3ccc(Br)s3)sc2c1	20*	13	-42	-19	4	-1	7	11
CN(C1CCCCC1)S(=O)(=O)c1ccc(NC(=O)CCC(=O)O)cc1	-2	0	-23	2	-1	-1	·	·
Cc1cc(Nc2ccc([N+](=O)[O-])cc2)nc2ccccc12	24*	·	21	3	5	-1	7	16
O=C(O)CCCCCCC1C(=O)NC(=O)N1CCC(O)C1CCCCC1 (configuration not stated)	24*	5	-50	-2	-19	1	28*	21*
c1ccc(-c2nc3cnccn3c2Nc2ccc3c(c2)OCCO3)cc1	37*	12	-25	-1	-1	-2	5	5
COc1cccc(C(=O)NCCCN2CCN(CCCNC(=O)c3cccc(OC)c3)CC2)c1	2	2	-7	12	-24	-1	·	·
Cc1cc(C)nc(SCc2ccc(C(=O)N/N=C/c3cccnc3)cc2)n1	1	·	-5	-6	-5	-1	·	·
CCN(CC)c1ncnc2scc(C3COc4ccccc4O3)c12 (configuration not stated)	38*	15	-36	-16	-4	1	16	8
CCN1CN=C(NS(=O)(=O)c2ccc(C)cc2)NC1	0	2	10	2	3	2	·	·
Cc1cc(C)c(C#N)c(SCC(=O)c2cc(C)n(CCc3ccccc3)c2C)n1	24*	1	-10	4	0	0	10	11
Cc1ccnc(N=Cc2nc(-c3ccccc3Br)oc2O)c1	-5	·	-14	-3	-9	2	·	·
CN(c1ccc(C(=O)NCCSCc2ccc(Cl)cc2)cc1)S(=O)(=O)c1ccccc1	8	11	-23	10	-36	1	·	·
COc1ccc(Oc2cn[nH]c2-c2ccc(O)cc2O)cc1	61*	3	-34	6	-24	1	40*	2
Cc1ccc(S(C)(=O)=NS(=O)(=O)c2cccc3nsnc23)cc1 (configuration not stated)	·	·	4	6	-7	0	·	·
CC(C)[C@H](NC(=O)c1ccccc1)C(=O)OCC(=O)Nc1ccc2c(c1)OCCO2	1	3	17	9	-9	1	·	·
O=c1cnn([C@@H]2O[C@H](CO)[C@@H](O)[C@H]2O)c(=O)[nH]1	70*	-1	2	-2	4	0	-1	1
Cc1ccc(NC(=S)N(CCN(C)C)Cc2cc3cc(C)cc(C)c3[nH]c2=O)cc1	25*	7	-11	-11	-17	-4	1	8
O=C(COC(=O)CSc1ccc2ccccc2c1)Nc1ccccc1OC(F)F	15	12	-31	-21	-8	-2	·	·
COc1ccc(N2C(=S)NC3c4cc(Cl)ccc4OC2(C)C3C(=O)N(C)C)cc1 (configuration not stated)	-6	·	32	19	-3	-1	·	·
SMILES	NPY Y1 blocker	NPY-Y2 antag	NPY1 pot ag	NPY2 pot ag	S1P4 antagonist	S1P4 agonist	NPY1 antag conf	NPY2 antag ctr
CSc1nc(Oc2ccc(F)cc2)c2ccccc2n1	23*	11	-23	-19	-7	0	6	9
COc1cccc(OCCOCCOc2ccc(C)cc2[N+](=O)[O-])c1	3	8	-24	-13	-2	1	·	·
CCCCN(C)C(=O)c1nc2ccccn2c1CN1CCN(C/C=C/c2ccccc2)CC1	26*	·	-2	-15	-10	0	18	10
CCOc1ccccc1-n1c(SCC(=O)N2CCCc3ccccc32)nnc1-c1cccnc1	1	4	-15	11	-15	2	·	·
COc1ccc(C2=NOC(C(=O)NCc3cccs3)C2)cc1OC (configuration not stated)	23*	7	-5	-11	-4	0	8	9
C/C(=N\O)c1ccc(Cl)c(Cl)c1	·	·	-28	-22	-7	0	·	·
CCC(=O)N1CCN=C1SCc1ccccc1	3	-1	-5	-8	-2	-1	·	·
CC1=Nc2cc(C(=O)O)ccc2Sc2ccc(Br)cc21	-1	3	-2	2	9	-1	·	·
COc1ccc(C2=NOC(C(=O)NCc3ccc(F)cc3)C2)cc1 (configuration not stated)	41*	6	-23	-10	-8	1	5	17
COc1ccc(N2C(=O)CN(Cc3ccc(OC)c(OC)c3)C2=S)cc1	0	·	9	11	-10	2	·	·
CCc1ccc2[nH]c(=O)c(CN(CCN(CC)CC)C(=S)NCc3ccco3)cc2c1	22*	·	-30	-31	-10	-1	14	14
CCn1nnc(-c2ccccc2NC(=O)c2ccc(-n3cnnn3)cc2)n1	23*	6	12	-6	-10	-1	14	6
CCCCOc1ccc(CC(=O)NO)cc1	38*	-1	-19	8	-11	0	0	2
COc1ccc(-c2nc(CN3CCN(c4cc(C)nc(C)c4)CC3)c(C)o2)c2ccccc12	23*	·	-23	-9	-1	-2	15	29*
Cc1cc(-c2csc(NC(=O)c3ccc(C#N)cc3)n2)c(C)n1Cc1ccco1	5	-1	-3	-8	-6	0	·	·
